Assay outcomes from PubChem BioAssay.
KCNK3 block: human KCNK3 channel inhibition, primary screen. CHO-KCNK3 thallium flux, FluxOR fluorescence; stronger effect = lower value. B-score at 10 µM. actives 0.84% (n = 340,000). AID 602410;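 active = B-score under library mean minus 4 SD, starting fluorescence ratio at most library mean plus 5 SD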;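 note: more negative B-score means stronger inhibition of thallium flux through KCNK3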
KCNK9 block: inhibitors of human KCNK9 two-pore domain potassium channel. Q9NPC2. HEK293 KCNK9, FluxOR thallium flux fluorescence; stronger effect = lower value. B-score at 10 µM. actives 1.2% (n = 310,000). AID 488922;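 active = ratio B-score over 3 SD below the library mean, with starting fluorescence within 5 SD of its mean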;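 note: negative B-score means less thallium flux so channel inhibition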
KCNQ1 block: human KCNQ1 channel inhibition | CHO-K1 KCNQ1, FluxOR thallium flux fluorescence; stronger effect = higher value | B-score at 10 µM | actives 1.3% (n = 310,000);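 active = compounds whose thallium flux B-score, printed positive for inhibition, exceeds three library SD while starting fluorescence stays within three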;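 note: channel opened by potassium depolarization with thallium stimulus after 20 min compound exposure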
Target sequence (P51787 whole entry, looked up): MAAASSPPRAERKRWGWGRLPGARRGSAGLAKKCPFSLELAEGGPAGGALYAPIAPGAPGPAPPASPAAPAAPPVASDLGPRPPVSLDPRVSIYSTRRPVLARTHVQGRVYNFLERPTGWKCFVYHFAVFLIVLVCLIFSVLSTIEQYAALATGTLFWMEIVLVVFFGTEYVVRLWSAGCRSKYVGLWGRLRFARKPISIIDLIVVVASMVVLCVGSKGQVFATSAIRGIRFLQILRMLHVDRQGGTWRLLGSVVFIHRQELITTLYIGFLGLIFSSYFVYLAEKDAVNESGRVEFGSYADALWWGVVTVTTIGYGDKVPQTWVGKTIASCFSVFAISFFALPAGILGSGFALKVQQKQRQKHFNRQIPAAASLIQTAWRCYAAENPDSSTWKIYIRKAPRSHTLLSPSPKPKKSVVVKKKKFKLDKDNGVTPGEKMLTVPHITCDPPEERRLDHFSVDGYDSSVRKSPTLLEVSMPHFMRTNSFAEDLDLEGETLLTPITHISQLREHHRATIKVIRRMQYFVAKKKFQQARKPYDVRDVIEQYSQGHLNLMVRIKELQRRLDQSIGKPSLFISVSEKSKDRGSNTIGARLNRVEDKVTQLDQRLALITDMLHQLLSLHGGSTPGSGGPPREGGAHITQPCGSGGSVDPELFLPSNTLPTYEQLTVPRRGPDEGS
hERG rescue: hERG (human) protection from proarrhythmic block; Q12809; CHO-hERG, FluxOR thallium flux, dofetilide IC70 present; activation (rescue from dofetilide block), less the hit threshold, % at 10 µM; actives 0.51% (n = 310,000); AID 1511;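 active = activation above the mean of controls blocked by dofetilide plus 5 SD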;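 note: thallium influx through hERG after potassium depolarization seen as dye fluorescence rise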
KCNQ1 pot: potentiators or activators of human KCNQ1 potassium channel; actives 0.35% (n = 310,000); B-score at 10 µM; CHO-K1 KCNQ1, thallium flux FluxOR fluorescence; stronger effect = higher value;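 active = fluorescence ratio B-score, a plate-corrected score, at least three library SD, with initial intensity B-score within 5 SD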
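Schedule – 37 °C overnight plating, 90-min dark dye load, 20-min compound pretreatment · System – stable KCNQ1 CHO-K1 line · Probe or stimulus – thallium- and potassium-containing depolarizing buffer · Measured by – kinetic FluxOR fluorescence, 10 s baseline plus 110 s post-stimulus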
KCNQ1 block val: human KCNQ1 channel inhibition, validation assay; actives 93% (n = 1,600); KCNQ1 cell line, FluxOR thallium flux fluorescence; AID 588353; inhibition, % at 10 µM; shares compounds with KCNQ1 block;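 active = primary screen active, with duplicate mean exceeding buffer control mean plus 3 SD of buffer wells, cut at about 28% in these data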;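 note: 0% = buffer control ratio and 100% = XE991 inhibitor control ratio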
CHO Tl flux: KCNQ1 inhibitor counter-screen hit in parental CHO cells; fluorescence ratio (Tl flux) at 10 µM; shares compounds with KCNQ1 block; parental CHO-K1, FluxOR thallium flux fluorescence ratio; stronger effect = lower value; zero means no signal rise above baseline; AID 588366; actives 21% (n = 1,600);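 active = mean of duplicate thallium-flux fluorescence ratios in parental host cells more than 5 SD below the buffer control mean, cut at about 0.38 in these data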;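 note: ratio is peak minus minimum fluorescence divided by baseline fluorescence; actives read low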
KCNQ1 APC inh: human KCNQ1 inhibition validated by electrophysiology | shares compounds with KCNQ1 block | KCNQ1-CHO cells, automated patch clamp current | calls only at 10 µM | actives 20% (n = 490);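 active = KCNQ1 current drop exceeding 3 SD of negative control wells, seen in both duplicate runs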;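 note: steady state current during a 2 s step from -80 to +40 mV; negative values mean current inhibition and positive values mean potentiation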
KCNQ2 inh: selectivity of KCNQ1 inhibitors: inhibition of rat KCNQ2 channel. shares compounds with KCNQ1 block. KCNQ2 cells, FluxOR thallium flux fluorescence. inhibition, % at 10 µM. actives 71% (n = 1,600). AID 651746;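 active = mean percent inhibition of the KCNQ2 thallium signal more than 5 SD above the buffer-only control wells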;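 note: KCNQ2 expressed in CHO cells; 0% = buffer control wells and 100% = XE-991 inhibitor control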
KCNQ1-KCNE1 inh: human KCNQ1/KCNE1 inhibition in KCNQ1 specificity screen; KCNQ1/KCNE1 cells, FluxOR thallium flux fluorescence; shares compounds with KCNQ1 block; AID 652147; actives 77% (n = 1,600); inhibition, % at 10 µM;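 active = mean percent inhibition of duplicate wells above the buffer-only control mean plus 3 SD of those controls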;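 note: 0% = buffer only wells and 100% = XE-991 inhibitor control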
Numbers without * were called inactive; i = inactive; · = no result given. In the library only some 3.1% were active in any assay of this set; here they are far more common.

SMILES	KCNK3 block	KCNK9 block	KCNQ1 block	hERG rescue	KCNQ1 pot	KCNQ1 block val	CHO Tl flux	KCNQ2 inh	KCNQ1-KCNE1 inh	others
O=C(c1ccc2c(c1)OCO2)N(Cc1ccco1)C1(C(=O)NC2CCCCC2)CCCCC1	i	i	6*	-10	i	80*	0.36*	89%*	78%*
CCC(=O)N(c1nnc(SCC(=O)NN2C(=O)NC3(CCCCC3)C2=O)s1)C1CC1	i	·	·	·	·	·	·	·	·
CC(=O)c1ccc(NC(=S)NC2CCCC(C)C2C)cc1 (centres undefined)	i	i	7*	-12	i	47*	0.59	i	34%*
CCOC(=O)CC1CCCCN1C(=O)c1cc(COc2cccc3cnccc23)on1 (centres undefined)	i	i	11*	-19	i	136*	0.48	92%*	58%*	KCNQ1 APC inh=i
NCCC(=O)N1c2ccccc2Sc2ccc(Cl)cc21	i	i	7*	-8	i	72*	0.47	i	62%*
C=C(C)COc1ccc(-c2ncnc(C(F)(F)F)c2-c2ccccc2)c(O)c1	i	i	i	-1	i	·	·	·	·
CN(Cc1ccccc1)S(=O)(=O)c1ccc(NS(=O)(=O)Cc2ccccc2)cc1	i	i	8*	-17	i	130*	0.37*	118%*	92%*
COc1ccc(OC)c(S(=O)(=O)N2CCN(c3ccccc3)CC2)c1	i	i	i	-11	i	·	·	·	·
COc1ccccc1NC(=O)C(C)OC(=O)C1CCC(C(C)(C)C)CC1 (centres undefined)	i	-7.1*	7*	-5	i	122*	0.49	83%*	156%*	KCNQ1 APC inh=i
CCOc1ccc(NC(=O)Nc2ccc3nsnc3c2)cc1	i	i	12*	-11	i	27*	0.55	i	i
COc1cc(C(=O)COC(=O)C2CCN(c3ccc(C(F)(F)F)cn3)CC2)ccc1OC(F)F	i	i	6*	-17	i	62*	0.48	115%*	62%*
C=CCNc1oc(-c2cccc(F)c2)nc1C#N	i	·	·	·	·	·	·	·	·
O=C(Cc1ccc(-c2ccccc2)cc1)Nc1ncccc1O	i	i	i	-4	i	·	·	·	·
Cc1cc(OCCn2ccnc2)ccc1C(C)C	i	i	6*	-10	i	0	0.51	64%*	42%*
CCOC(=O)Cc1nn[nH]n1	i	i	7*	-3	i	0	0.48	i	37%*
Cc1ccc(C2(c3ccc(C)cc3)NC(=O)N(CC(N)=O)C2=O)cc1	i	i	i	0	i	·	·	·	·
Cc1ccc([N+](=O)[O-])cc1N=Nc1c(C)[nH]n(C(N)=S)c1=O	i	i	i	-4	i	·	·	·	·
NC(=O)C1CCN(C(=O)C2CC(=O)N(Cc3ccccc3)C2)CC1 (centres undefined)	i	·	·	·	·	·	·	·	·
O=C(CN(c1ccc(Cl)c(Cl)c1)S(=O)(=O)c1ccccc1)N1CCc2ccccc2C1	i	i	6*	-6	i	56*	0.34*	119%*	96%*
CN(CCNC(=O)CCCOc1cc(=O)n(C)c2ccccc12)Cc1ccccc1	i	i	i	-6	i	·	·	·	·
